The subject of experiment [1] is Canis familiaris. As to the kind of experiment: Ex vivo TXA2 ([…]) antagonist activity was determined for U-46,619 induced aggregation (dose ratio) after 24 hr of oral dosing (3 mg/kg) in the dog. In kind it is functional, Canis lupus familiaris. The method in brief: (§1)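 Dogs (n = 4) dosed orally, blood sampled at 2, 5, 8 and 24 h. Platelet-rich plasma aggregated with U46619 plus a predetermined threshold ADP concentration (about 0.4–1.2 × 10^-6 M), compared before vs after dosing to give a U46619 dose ratio. ">" marks the maximum achievable ratio at top U46619 (1 × 10^-4 M).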

Experiment [2] deals with Canis familiaris. As to the kind of experiment: Ex vivo TXA2 ([…]) antagonist activity was determined for U-46,619 induced aggregation (dose ratio) after 2 hr of oral dosing (1 mg/kg) in the dog. Format: functional, Canis lupus familiaris. The method in brief:
as §1

Experiment [3] deals with Canis familiaris. Put plainly: Ex vivo TXA2 ([…]) antagonist activity was determined for U-46,619 induced aggregation (dose ratio) after 5 hr of oral dosing (10 mg/kg) in the dog. Format: functional, Canis lupus familiaris. The method in brief:
as §1

Experiment [4] concerns Canis familiaris. Put plainly: Ex vivo TXA2 ([…]) antagonist activity was determined for U-46,619 induced aggregation (dose ratio) after 5 hr of oral dosing (1 mg/kg) in the dog. Format: functional, Canis lupus familiaris. The method, boiled down: as §1
Experiment [5] has as its system Canis familiaris. As to the kind of experiment: Ex vivo TXA2 ([…]) antagonist activity was determined for U-46,619 induced aggregation (dose ratio) after 5 hr of oral dosing (3 mg/kg) in the dog. In kind it is functional, Canis lupus familiaris. The method in brief: as §1
Experiment [6] has as its system Canis familiaris. Put plainly: Ex vivo TXA2 ([…]) antagonist activity was determined for U-46,619 induced aggregation (dose ratio) after 8 hr of oral dosing (1 mg/kg) in the dog. In kind it is functional, Canis lupus familiaris. The method in brief: as §1
A further experiment is filed under the species Homo sapiens. Put plainly: In vitro inhibition of U-46,619-induced aggregation of unwashed human platelets. In kind it is functional. The method in brief:
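Citrated (3.2%) human venous blood spun at 200g for 10 min. Platelet-rich plasma aggregated with U46619 with or without several antagonist concentrations.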

Experiment [7] deals with Rattus norvegicus. As to the kind of experiment: Ex vivo […] (TXA2 synthase) inhibitory activity after 3 hr of oral dosing (10 mg/kg) in the rat. In kind it is functional. The method, boiled down:
(§2)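 Rats (n = 6) gavaged, anesthetized, aortic blood taken at 1, 3 or 5 h after dosing. A blood aliquot was challenged with collagen and TXB2 measured by radioimmunoassay; expressed as % inhibition of TXA2 synthase (±SEM).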

In experiment [8] the test system is Rattus norvegicus. As to the kind of experiment: Ex vivo […] (TXA2 synthase) inhibitory activity after 3 hr of oral dosing (3 mg/kg) in the rat. Format: functional. The method in brief:
as §2

The test system of experiment [9] is Rattus norvegicus. As to the kind of experiment: Ex vivo […] (TXA2 synthase) inhibitory activity after 5 hr of oral dosing (3 mg/kg) in the rat. Format: functional. The method, boiled down:
as §2

Experiment [10] deals with Rattus norvegicus. As to the kind of experiment: Ex vivo […] (TXA2 synthase) inhibitory activity after 1 hr of oral dosing (1 mg/kg) in the rat. Format: functional. The method in brief:
as §2

The test system of experiment [11] is Rattus norvegicus. Put plainly: Ex vivo TXA2 ([…]) antagonist activity was determined for U-46,619 induced aggregation (dose ratio) after 5 hr of oral dosing (5 mg/kg) in the rat. In kind it is functional. The method, boiled down: (§3)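 Conscious rats (n = 6) dosed by oral gavage, then anesthetized and bled from the abdominal aorta at 1, 3 or 5 h. Platelet-rich plasma aggregated with U46619 before and after dosing to give a U46619 dose ratio. ">" values mark the maximum dose ratio achievable at the top U46619 concentration (1 × 10^-4 M).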

The subject of experiment [12] is Rattus norvegicus. Put plainly: Ex vivo TXA2 ([…]) antagonist activity was determined for U-46,619 induced aggregation (dose ratio) after 1 hr of oral dosing (10 mg/kg) in the rat. Format: functional. The method, boiled down: as §3
Experiment [13] deals with Rattus norvegicus. Put plainly: Ex vivo TXA2 ([…]) antagonist activity was determined for U-46,619 induced aggregation (dose ratio) after 1 hr of oral dosing (3 mg/kg) in the rat. Format: functional. The method in brief: as §3
The subject of experiment [14] is Rattus norvegicus. As to the kind of experiment: Ex vivo TXA2 ([…]) antagonist activity was determined for U-46,619 induced aggregation (dose ratio) after 1 hr of oral dosing (5 mg/kg) in the rat. Format: functional. The method in brief:
as §3

For experiment [15], the system named is Rattus norvegicus. As to the kind of experiment: Ex vivo TXA2 ([…]) antagonist activity was determined for U-46,619 induced aggregation (dose ratio) after 3 hr of oral dosing (10 mg/kg) in the rat. In kind it is functional. The method, boiled down: as §3
In experiment [16] the test system is Rattus norvegicus. Put plainly: Ex vivo TXA2 ([…]) antagonist activity was determined for U-46,619 induced aggregation (dose ratio) after 3 hr of oral dosing (1 mg/kg) in the rat. In kind it is functional. The method in brief: as §3
Experiment [17] concerns Rattus norvegicus. Put plainly: Ex vivo TXA2 ([…]) antagonist activity was determined for U-46,619 induced aggregation (dose ratio) after 5 hr of oral dosing (1 mg/kg) in the rat. In kind it is functional. The method, boiled down:
as §3

The test system of experiment [18] is Rattus norvegicus. Put plainly: Ex vivo TXA2 ([…]) antagonist activity was determined for U-46,619 induced aggregation (dose ratio) after 5 hr of oral dosing (3 mg/kg) in the rat. Format: functional. The method, boiled down:
as §3

For a further experiment, the target named is T1, Thromboxane-A synthase (Homo sapiens, UniProt P24557).
T1 sequence (P24557 whole entry): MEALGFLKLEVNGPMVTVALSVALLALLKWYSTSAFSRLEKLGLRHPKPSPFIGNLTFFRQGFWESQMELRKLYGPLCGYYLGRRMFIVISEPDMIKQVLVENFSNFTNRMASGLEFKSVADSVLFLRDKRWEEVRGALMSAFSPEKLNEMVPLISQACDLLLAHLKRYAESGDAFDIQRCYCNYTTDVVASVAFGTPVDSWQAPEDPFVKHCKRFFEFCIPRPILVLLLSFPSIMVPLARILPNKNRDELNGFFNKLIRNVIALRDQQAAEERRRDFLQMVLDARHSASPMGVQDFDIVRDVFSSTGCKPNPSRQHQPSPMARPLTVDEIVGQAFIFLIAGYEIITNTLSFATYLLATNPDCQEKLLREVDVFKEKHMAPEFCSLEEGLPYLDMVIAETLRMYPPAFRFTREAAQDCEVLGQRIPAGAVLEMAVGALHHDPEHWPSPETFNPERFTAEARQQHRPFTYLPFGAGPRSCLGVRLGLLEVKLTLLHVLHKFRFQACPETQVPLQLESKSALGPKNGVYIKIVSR
As to the kind of experiment: In vitro Inhibition of thromboxane synthase from human blood platelet microsomes. The method, boiled down: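 Human blood platelet microsomes incubated with [1-14C]arachidonic acid with or without inhibitor. Conversion to labeled thromboxane B2 quantified radiochromatographically. n = 2.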

A further experiment addresses T2, Prostacyclin synthase (Homo sapiens, UniProt Q16647).
T2 sequence (Q16647 whole entry): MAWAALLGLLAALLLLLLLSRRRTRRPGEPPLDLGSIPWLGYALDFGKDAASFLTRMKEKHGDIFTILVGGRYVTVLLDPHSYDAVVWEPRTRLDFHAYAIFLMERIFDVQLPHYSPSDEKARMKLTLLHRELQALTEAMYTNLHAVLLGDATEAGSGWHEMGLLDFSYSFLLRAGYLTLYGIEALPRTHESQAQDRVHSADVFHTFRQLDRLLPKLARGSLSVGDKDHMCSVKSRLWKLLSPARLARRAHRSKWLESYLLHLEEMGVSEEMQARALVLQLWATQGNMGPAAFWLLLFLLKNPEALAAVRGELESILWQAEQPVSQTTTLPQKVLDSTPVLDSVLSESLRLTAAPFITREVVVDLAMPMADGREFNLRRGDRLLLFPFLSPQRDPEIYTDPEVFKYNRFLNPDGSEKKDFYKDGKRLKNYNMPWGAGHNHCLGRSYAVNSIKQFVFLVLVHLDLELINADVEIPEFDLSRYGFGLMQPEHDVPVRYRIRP
As to the kind of experiment: In vitro inhibition of Prostaglandin I2 synthase in cultured human endothelial cells.

For the compound `Cc1ccc(OC(C)(C)C2OCC(C/C=C\CCC(=O)O)C(c3cccnc3)O2)c([N+](=O)[O-])c1` (stereo in doubt; 7x), the Antagonist activity in the experiment on Canis familiaris [1] is recorded as >281; with Canis familiaris [2] it was >506; with Canis familiaris [3] it was >522; in the experiment with Canis familiaris [4], >506; in the experiment with Canis familiaris [5], >321; with Canis familiaris [6], >506. For the same compound, the Antagonist activity in the experiment with Rattus norvegicus [11] is >47; in the experiment with Rattus norvegicus [12], >113; in the experiment with Rattus norvegicus [13], >34; in the experiment with Rattus norvegicus [14], >60; in the experiment on Rattus norvegicus [15] it was >71; in the experiment with Rattus norvegicus [16], >27. Besides, the Antagonist activity in the experiment with Rattus norvegicus [17] is reported as >9; in the experiment with Rattus norvegicus [18], >21. The pA2 (commonly a measure of antagonist potency on a negative log scale) in the experiment listed under Homo sapiens came out at 8.43. Besides, the Inhibition (commonly the relative decrease from the control value, in per cent) in the experiment on Rattus norvegicus [7] came out at 93.9%; in the experiment on Rattus norvegicus [8], 82.5%; in the experiment on Rattus norvegicus [9], 68.3%; with Rattus norvegicus [10], 61.8%. Further, the figures for the IC50 against Thromboxane-A synthase and against Prostacyclin synthase were 19 nM and 28 µM, respectively.

Values taken from ChEMBL document CHEMBL1128245, “Dual-acting thromboxane receptor antagonist/synthase inhibitors: synthesis and biological properties of [2-substituted-4-(3-pyridyl)-1,3-dioxan-5-yl] alkenoic acids” (J Med Chem, 1995).
